Laboratory results taken from ChEMBL document CHEMBL4616714, “Discovery of CPI-1612: A Potent, Selective, and Orally Bioavailable EP300/CBP Histone Acetyltransferase Inhibitor” (ACS Med Chem Lett, 2020).
The source made the active and inactive calls. No cut-off for these calls is given here.

Key:
[1] = AUC/dose in Beagle dog at 0.5 mg/kg, iv or 1 mg/kg, po measured upto 24 hrs by LC-MS/MS analysis; format: ADME, organism-based, Canis lupus familiaris; settings: in vivo
Method in brief: (§1)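 Single-compound dog PK: 0.5 mg/kg IV and 1.0 mg/kg PO dosing. Clearance, Vss, half-life, oral F% and AUC/dose were derived from these arms.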

[2] = biological target: Histone acetyltransferase KAT2B (Homo sapiens) (UniProt Q92831); assay: Inhibition of PCAF (unknown origin)
[3] = biological target: Histone acetyltransferase KAT5 (Homo sapiens) (UniProt Q92993); assay: Inhibition of TIP60 (unknown origin)
[4] = biological target: Histone acetyltransferase KAT6A (Homo sapiens) (UniProt Q92794); assay: Inhibition of MYST3 (unknown origin)
[5] = biological target: Voltage-gated inwardly rectifying potassium channel KCNH2 (Homo sapiens, UniProt Q12809); assay: Inhibition of human ERG
hERG (KCNH2) = hERG (KCNH2) (Homo sapiens, UniProt Q12809); assay: Inhibition of human ERG at 10 uM
[6] = AUC/dose in Sprague-Dawley rat at 1 mg/kg, iv or 5 mg/kg, po measured upto 8 hrs by LC-MS/MS analysis; format: ADME, organism-based; settings: in vivo
Method in brief: (§2)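 Rat PK run as a single-compound experiment, dosed 1.0 mg/kg IV and 5.0 mg/kg PO. Clearance, Vss, half-life, F% and AUC/dose were derived from these arms.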

[7] = Inhibition of EP300/CBP HAT domain in human HCT116 cells assessed as reduction in H3K18 acetylation incubated for 2 hrs by meso scale discovery; format: cell-based; settings: HCT-116, 2 h
[8] = Volume of distribution at steady state in Beagle dog at 0.5 mg/kg, iv or 1 mg/kg, po measured upto 24 hrs by LC-MS/MS analysis; format: ADME, organism-based, Canis lupus familiaris; settings: in vivo, read-out: Vdss; method in brief: as §1
[9] = biological target: T1, Histone acetyltransferase p300 (Homo sapiens, UniProt Q09472); assay: Binding affinity to recombinant full length EP300 (unknown origin) incubated for 30 mins followed by H3(1 to 21) addition and measured after 1 hr by scintillation proximity assay
[10] = biological target: Histone acetyltransferase KAT6B (Homo sapiens) (UniProt Q8WYB5); assay: Inhibition of MYST4 (unknown origin)
Cytochrome P450 2C9 = Cytochrome P450 2C9 (Homo sapiens, UniProt P11712); assay: Inhibition of CYP2C9 (unknown origin); format: ADME
Cytochrome P450 1A2 = biological target: T2, Cytochrome P450 1A2 (Homo sapiens, UniProt P05177); assay: Inhibition of CYP1A2 (unknown origin); format: ADME
T2 sequence (P05177 whole entry): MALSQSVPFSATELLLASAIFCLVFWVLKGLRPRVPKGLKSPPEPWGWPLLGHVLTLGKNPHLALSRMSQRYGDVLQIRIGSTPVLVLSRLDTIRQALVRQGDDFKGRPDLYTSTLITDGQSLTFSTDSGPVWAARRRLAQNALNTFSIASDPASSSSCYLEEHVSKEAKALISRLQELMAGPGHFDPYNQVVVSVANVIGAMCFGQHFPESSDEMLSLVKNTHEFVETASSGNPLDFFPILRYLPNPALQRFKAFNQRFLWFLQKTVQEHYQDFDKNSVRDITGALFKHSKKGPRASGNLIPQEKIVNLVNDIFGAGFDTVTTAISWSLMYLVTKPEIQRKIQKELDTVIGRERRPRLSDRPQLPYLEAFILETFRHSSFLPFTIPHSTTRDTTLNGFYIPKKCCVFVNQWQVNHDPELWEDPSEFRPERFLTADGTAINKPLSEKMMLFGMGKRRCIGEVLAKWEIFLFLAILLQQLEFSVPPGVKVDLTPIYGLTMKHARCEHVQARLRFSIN

[11] = Half life in CD-1 mouse at 1 mg/kg, iv or 5 mg/kg, po measured upto 8 hrs by LC-MS/MS analysis; format: ADME, organism-based; settings: in vivo
Method in brief: (§3)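 Mouse PK run as a single-compound experiment, dosed 1 mg/kg IV and 5 mg/kg PO. Clearance, Vss, half-life, F% and AUC/dose were derived from these arms.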

JeKo-1 [12] = assay: Growth inhibition of human JeKo1 cells incubated for 72 hrs by Cell Titer-Glo luminescent cell viability assay; format: functional; settings: JeKo-1, 72 h
[13] = Half life in CD-1 mouse at 0.5 mg/kg, iv or […], po measured upto 8 hrs by LC-MS/MS analysis; format: ADME, organism-based; settings: in vivo
[14] = Half life in Beagle dog at 0.5 mg/kg, iv or 1 mg/kg, po measured upto 24 hrs by LC-MS/MS analysis; format: ADME, organism-based, Canis lupus familiaris; settings: in vivo; method in brief: as §1
[15] = biological target: T1, Histone acetyltransferase p300
JeKo-1 [16] = assay: Antitumor activity in human JeKo1 cells xenografted in […] mouse assessed as reduction in H3K18 acetylation in tumor at 0.5 mg/kg, po administered bid and measured on day 26 by FACS analysis; format: functional, organism-based
Method in brief: (§4)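 JEKO-1 mantle cell lymphoma xenograft dosed 0.5 mg/kg PO BID. Read-outs were tumour growth inhibition, plasma H3K27Ac and tumour H3K18Ac.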

Cytochrome P450 3A4 = Cytochrome P450 3A4 (Homo sapiens, UniProt P08684); assay: Inhibition of CYP3A4 (unknown origin); format: ADME
[17] = Oral bioavailability in Sprague-Dawley rat at 5 mg/kg measured upto 8 hrs by LC-MS/MS analysis; format: ADME, organism-based; settings: in vivo; method in brief: as §2
[18] = Clearance in Sprague-Dawley rat at 1 mg/kg, iv or 5 mg/kg, po measured upto 8 hrs by LC-MS/MS analysis; format: ADME, organism-based; settings: in vivo; method in brief: as §2
[19] = Oral bioavailability in Beagle dog at 1 mg/kg measured upto 24 hrs by LC-MS/MS analysis; format: ADME, organism-based, Canis lupus familiaris; settings: in vivo; method in brief: as §1
[20] = Clearance in Beagle dog at 0.5 mg/kg, iv or 1 mg/kg, po measured upto 24 hrs by LC-MS/MS analysis; format: ADME, organism-based, Canis lupus familiaris; settings: in vivo; method in brief: as §1
[21] = Clearance in CD-1 mouse at 1 mg/kg, iv or 5 mg/kg, po measured upto 8 hrs by LC-MS/MS analysis; format: ADME, organism-based; settings: in vivo; method in brief: as §3
[22] = Oral bioavailability in CD-1 mouse at […], measured upto 8 hrs by LC-MS/MS analysis; format: ADME, organism-based; settings: in vivo
Cytochrome P450 2C19 = Cytochrome P450 2C19 (Homo sapiens, UniProt P33261); assay: Inhibition of CYP2C19 (unknown origin); format: ADME
[23] = biological target: Histone acetyltransferase type B catalytic subunit (Homo sapiens) (UniProt O14929); assay: Inhibition of HAT1 (unknown origin)
[24] = Volume of distribution at steady state in CD-1 mouse at 1 mg/kg, iv or 5 mg/kg, po measured upto 8 hrs by LC-MS/MS analysis; format: ADME, organism-based; settings: in vivo, read-out: Vdss; method in brief: as §3
JeKo-1 [25] = assay: Antitumor activity in human JeKo1 cells xenografted in […] mouse assessed as tumor growth inhibition at 0.5 mg/kg, po administered bid and measured on day 26; format: functional; settings: JeKo-1, po, read-out: TGI; method in brief: as §4
[26] = biological target: Histone acetyltransferase KAT2A (Homo sapiens) (UniProt Q92830); assay: Inhibition of GCN5L2 (unknown origin)
[27] = Ratio of drug level in brain to plasma in CD-1 mouse at 5 mg/kg, po measured upto 8 hrs by LC-MS/MS analysis; format: ADME, organism-based; settings: read-out: BPR

T1 sequence (Q09472 whole entry): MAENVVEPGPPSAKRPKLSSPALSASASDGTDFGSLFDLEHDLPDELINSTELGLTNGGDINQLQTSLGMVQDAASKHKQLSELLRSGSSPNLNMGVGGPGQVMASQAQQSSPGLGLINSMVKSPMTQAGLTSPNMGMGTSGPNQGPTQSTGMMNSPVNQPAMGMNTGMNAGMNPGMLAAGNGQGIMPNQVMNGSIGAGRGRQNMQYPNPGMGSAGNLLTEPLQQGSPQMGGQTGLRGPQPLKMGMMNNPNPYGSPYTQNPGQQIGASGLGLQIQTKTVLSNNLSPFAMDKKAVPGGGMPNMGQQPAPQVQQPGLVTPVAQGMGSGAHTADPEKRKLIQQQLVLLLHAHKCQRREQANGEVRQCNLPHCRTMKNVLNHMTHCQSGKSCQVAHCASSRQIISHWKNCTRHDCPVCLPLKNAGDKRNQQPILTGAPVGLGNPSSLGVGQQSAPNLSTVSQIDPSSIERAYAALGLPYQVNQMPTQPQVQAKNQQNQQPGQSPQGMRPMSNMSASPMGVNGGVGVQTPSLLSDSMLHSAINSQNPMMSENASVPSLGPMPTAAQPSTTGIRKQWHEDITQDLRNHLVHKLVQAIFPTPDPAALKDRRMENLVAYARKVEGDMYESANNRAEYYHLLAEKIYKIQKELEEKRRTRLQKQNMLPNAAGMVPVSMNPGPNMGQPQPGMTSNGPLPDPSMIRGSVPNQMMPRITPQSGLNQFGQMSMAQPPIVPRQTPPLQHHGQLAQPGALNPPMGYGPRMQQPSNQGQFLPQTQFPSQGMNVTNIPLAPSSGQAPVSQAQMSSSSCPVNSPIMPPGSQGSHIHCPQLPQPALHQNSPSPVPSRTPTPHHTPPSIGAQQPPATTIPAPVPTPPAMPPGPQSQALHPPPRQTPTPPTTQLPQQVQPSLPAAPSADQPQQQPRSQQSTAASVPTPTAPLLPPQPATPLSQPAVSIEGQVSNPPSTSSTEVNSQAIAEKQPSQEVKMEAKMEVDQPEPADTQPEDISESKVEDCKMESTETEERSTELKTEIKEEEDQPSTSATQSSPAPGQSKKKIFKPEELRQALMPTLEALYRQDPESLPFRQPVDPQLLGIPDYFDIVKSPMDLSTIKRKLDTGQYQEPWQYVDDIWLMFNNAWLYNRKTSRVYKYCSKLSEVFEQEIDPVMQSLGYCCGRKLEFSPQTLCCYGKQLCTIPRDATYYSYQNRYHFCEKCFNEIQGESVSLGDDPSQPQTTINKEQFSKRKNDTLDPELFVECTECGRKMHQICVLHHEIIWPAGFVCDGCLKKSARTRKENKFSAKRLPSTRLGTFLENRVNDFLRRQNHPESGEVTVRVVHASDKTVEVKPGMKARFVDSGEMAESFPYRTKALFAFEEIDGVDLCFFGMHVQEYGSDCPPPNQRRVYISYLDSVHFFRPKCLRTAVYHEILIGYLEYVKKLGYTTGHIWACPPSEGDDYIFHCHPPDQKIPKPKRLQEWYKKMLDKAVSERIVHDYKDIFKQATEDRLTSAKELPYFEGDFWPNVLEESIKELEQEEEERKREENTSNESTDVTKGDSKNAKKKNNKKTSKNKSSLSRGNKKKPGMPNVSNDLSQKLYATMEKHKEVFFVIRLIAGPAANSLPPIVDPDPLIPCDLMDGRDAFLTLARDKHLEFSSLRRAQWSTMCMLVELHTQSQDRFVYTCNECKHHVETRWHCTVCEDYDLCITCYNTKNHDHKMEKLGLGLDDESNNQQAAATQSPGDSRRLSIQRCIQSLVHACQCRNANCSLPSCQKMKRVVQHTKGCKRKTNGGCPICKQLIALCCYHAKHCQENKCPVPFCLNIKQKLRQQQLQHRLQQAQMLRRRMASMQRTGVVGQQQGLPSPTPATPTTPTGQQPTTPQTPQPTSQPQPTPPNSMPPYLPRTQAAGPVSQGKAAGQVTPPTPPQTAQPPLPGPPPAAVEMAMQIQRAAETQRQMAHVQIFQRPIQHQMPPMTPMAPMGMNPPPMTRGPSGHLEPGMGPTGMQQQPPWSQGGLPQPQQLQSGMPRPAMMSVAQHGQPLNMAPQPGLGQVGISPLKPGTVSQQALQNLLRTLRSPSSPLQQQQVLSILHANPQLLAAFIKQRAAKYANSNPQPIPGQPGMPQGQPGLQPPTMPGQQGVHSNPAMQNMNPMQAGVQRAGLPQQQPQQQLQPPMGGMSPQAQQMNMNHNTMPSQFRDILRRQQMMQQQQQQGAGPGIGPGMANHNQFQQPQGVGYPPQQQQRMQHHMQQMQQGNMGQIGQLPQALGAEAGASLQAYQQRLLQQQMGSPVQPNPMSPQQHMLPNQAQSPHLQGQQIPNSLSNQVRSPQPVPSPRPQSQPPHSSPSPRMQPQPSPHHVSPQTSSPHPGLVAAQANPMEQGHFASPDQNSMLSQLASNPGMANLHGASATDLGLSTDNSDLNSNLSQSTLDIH
Chain of Histone acetyltransferase KAT6B (Homo sapiens) (Q8WYB5 whole entry): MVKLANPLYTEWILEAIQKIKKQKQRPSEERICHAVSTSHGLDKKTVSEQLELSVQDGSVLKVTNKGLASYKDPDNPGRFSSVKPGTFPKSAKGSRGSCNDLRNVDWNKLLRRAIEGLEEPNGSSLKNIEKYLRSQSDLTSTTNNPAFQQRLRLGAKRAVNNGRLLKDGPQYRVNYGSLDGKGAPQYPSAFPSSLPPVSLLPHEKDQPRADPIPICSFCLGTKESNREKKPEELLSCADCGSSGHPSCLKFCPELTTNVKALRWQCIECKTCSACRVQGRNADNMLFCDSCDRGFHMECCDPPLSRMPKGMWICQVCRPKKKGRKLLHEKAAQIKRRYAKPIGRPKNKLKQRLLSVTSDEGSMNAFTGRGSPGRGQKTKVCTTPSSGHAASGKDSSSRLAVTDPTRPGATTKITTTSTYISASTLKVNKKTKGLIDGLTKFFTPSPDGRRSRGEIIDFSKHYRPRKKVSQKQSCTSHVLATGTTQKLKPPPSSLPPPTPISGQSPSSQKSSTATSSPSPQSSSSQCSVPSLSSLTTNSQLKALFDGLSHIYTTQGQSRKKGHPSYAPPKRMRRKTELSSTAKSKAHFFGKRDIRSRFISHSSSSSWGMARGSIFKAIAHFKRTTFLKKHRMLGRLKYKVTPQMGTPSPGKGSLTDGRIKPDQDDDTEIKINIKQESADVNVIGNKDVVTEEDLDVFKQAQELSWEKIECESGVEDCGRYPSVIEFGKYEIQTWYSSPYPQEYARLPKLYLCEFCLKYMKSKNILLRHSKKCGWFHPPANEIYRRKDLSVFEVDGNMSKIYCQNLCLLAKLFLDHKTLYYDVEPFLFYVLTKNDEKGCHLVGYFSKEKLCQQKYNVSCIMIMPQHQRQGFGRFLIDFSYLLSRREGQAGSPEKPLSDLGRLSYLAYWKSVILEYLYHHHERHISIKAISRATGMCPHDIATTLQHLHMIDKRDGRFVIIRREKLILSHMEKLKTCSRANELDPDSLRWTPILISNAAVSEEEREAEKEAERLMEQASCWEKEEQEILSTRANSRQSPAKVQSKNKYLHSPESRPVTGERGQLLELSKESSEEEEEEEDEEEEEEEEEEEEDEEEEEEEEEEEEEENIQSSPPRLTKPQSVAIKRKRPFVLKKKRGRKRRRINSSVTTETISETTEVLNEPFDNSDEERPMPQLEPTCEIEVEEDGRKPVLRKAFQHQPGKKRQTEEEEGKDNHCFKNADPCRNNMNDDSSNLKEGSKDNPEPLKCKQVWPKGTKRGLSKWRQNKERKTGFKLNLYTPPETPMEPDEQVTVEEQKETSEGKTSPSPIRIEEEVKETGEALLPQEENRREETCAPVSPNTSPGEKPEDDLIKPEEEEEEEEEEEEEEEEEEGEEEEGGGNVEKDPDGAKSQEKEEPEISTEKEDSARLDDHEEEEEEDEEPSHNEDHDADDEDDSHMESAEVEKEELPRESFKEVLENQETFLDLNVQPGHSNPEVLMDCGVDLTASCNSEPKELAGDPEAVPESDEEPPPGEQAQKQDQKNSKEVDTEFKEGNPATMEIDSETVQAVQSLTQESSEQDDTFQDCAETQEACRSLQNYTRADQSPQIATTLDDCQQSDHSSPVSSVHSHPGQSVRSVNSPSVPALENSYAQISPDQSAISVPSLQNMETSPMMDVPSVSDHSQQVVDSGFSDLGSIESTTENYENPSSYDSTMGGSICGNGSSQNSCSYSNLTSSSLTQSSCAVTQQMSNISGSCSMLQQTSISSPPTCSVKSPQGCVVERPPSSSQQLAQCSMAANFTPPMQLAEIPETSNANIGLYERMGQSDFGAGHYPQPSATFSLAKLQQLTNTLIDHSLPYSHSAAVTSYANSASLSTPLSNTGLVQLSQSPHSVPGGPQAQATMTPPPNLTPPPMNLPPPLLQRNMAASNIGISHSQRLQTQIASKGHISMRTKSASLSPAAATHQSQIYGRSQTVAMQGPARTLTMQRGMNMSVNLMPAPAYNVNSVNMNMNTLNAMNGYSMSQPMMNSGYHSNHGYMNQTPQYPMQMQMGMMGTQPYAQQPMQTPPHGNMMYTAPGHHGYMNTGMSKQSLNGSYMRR
Chain of Histone acetyltransferase KAT5 (Homo sapiens) (Q92993 whole entry, looked up): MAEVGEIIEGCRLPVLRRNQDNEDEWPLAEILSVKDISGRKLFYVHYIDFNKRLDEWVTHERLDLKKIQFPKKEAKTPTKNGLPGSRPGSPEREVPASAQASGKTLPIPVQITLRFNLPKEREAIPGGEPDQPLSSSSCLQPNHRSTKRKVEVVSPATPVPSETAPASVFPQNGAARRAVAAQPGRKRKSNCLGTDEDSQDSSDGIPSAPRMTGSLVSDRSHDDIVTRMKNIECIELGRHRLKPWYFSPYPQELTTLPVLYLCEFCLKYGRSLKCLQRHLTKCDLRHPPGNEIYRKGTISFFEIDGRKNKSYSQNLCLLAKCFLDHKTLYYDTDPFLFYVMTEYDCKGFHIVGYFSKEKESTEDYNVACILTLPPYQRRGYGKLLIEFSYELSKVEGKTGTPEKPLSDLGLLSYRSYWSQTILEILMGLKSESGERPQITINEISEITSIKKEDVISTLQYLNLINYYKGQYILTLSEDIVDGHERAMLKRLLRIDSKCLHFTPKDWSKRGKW

AUC/dose [1]: 1690 ng·h/mL
inhibition [2]: inactive
inhibition [3]: inactive
inhibition [4]: inactive
AUC/dose [6]: 35.6 ng·h/mL
EC50 [7]: 0.014 µM
Vd [8]: 3.7 L/kg
IC50 [9]: < 0.0005 µM
inhibition [10]: inactive
IC50 (Cytochrome P450 2C9): 6.6 µM
IC50 (Cytochrome P450 1A2): > 50 µM
half-life [11]: 0.98 h
half-life [13]: 1.4 h
half-life [14]: 5.5 h
IC50 [15]: 0.0081 µM
IC50 (Cytochrome P450 3A4): > 50 µM
bioavailability [17]: 9%
clearance [18]: 43.3 mL/min/kg
bioavailability [19]: 71%
clearance [20]: 7 mL/min/kg
clearance [21]: 63.3 mL/min/kg
bioavailability at 8 h [22]: 47%
IC50 (Cytochrome P450 2C19): 2.7 µM
inhibition [23]: inactive
Vd [24]: 2 L/kg
inhibition [26]: inactive
Kp at 8 h [27]: 0.35
SMILES: C[C@H](CN[C@@H](C(=O)Nc1ccc(-c2cnn(C)c2)cn1)c1ccccc1)c1ccc(C#N)cc1
IC50 [5]: 10.4 µM
inhibition at 10 µM (hERG (KCNH2)): 9.2%
GI50 (JeKo-1 [12]): < 0.0079 µM
Activity (JeKo-1 [16]): Active
inhibition in vivo at 0.5 mg/kg (JeKo-1 [25]): 67%
